Measured values of several laboratories.
Protocols differ between the studies behind these lines.
Target: Serine/threonine-protein kinase LATS1 (LATS1, Homo sapiens, UniProt O95835)
Residues used in one study (O95835 1-1130): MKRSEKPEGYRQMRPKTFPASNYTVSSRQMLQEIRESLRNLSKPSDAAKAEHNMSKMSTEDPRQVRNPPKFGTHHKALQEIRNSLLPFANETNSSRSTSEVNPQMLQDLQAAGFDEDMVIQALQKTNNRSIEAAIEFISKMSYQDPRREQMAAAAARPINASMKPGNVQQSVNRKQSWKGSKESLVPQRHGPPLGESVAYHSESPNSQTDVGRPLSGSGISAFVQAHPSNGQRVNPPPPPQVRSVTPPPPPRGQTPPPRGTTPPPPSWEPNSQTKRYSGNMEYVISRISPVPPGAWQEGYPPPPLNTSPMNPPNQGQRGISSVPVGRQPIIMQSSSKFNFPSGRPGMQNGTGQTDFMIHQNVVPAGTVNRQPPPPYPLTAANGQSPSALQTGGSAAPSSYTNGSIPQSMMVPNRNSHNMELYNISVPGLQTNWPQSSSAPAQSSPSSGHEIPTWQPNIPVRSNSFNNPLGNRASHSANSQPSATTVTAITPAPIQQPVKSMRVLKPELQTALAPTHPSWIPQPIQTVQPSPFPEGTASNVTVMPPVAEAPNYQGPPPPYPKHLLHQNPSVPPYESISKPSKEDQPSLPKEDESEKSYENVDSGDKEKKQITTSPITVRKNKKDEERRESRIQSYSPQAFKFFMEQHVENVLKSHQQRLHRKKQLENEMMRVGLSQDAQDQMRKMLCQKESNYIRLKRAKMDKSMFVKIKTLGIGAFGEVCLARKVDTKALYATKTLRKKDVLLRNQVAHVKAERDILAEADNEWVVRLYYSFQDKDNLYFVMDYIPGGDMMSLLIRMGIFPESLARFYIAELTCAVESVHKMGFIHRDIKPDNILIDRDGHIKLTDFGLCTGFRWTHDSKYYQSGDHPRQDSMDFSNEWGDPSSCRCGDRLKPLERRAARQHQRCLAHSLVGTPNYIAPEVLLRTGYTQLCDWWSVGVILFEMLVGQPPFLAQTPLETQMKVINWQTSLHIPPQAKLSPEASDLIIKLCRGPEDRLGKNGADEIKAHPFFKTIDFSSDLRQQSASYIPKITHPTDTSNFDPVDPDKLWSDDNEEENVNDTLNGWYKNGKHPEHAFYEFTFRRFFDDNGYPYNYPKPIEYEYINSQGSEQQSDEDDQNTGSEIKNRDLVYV

CCCCC(=O)Nc1ccc(-c2ccc3ncn(CCC)c(=O)c3c2)cn1  remaining binding (binding, competition with immobilised ligand; 0.5 µM): 86%
C1=C/COCc2cc(ccc2OCCN2CCCC2)Nc2nccc(n2)-c2cccc(c2)COC/1  remaining binding (binding; 0.1 µM): 100%
Cc1cc(-c2ccnc3[nH]cc(F)c23)cc(F)c1[C@@]1(O)[C@H](C)CN(C2CCS(=O)(=O)CC2)C[C@@H]1C  residence time (binding, TR-FRET): 9.1 min
CN1CCN(C(=O)c2ccc(NC(=O)Nc3ccc(N(C)c4ccnc(Nc5ccc(CS(C)(=O)=O)cc5)n4)cc3)cc2)CC1  remaining binding (binding; 1 µM): 68%
C=CC(=O)N1CCC([C@@H]2CCNc3c(C(N)=O)c(-c4ccc(Oc5ccccc5)cc4)nn32)CC1  inhibition (enzyme activity, inhibitor; 1 µM): 0%
Cc1cc(-c2ccnc3[nH]cc(F)c23)cc(F)c1[C@@]1(O)[C@H](C)CN(C(=O)CN)C[C@@H]1C  residence time (binding, TR-FRET): 7.3 min
C[C@H]1CC[C@H](n2c3cnccc3c3cnc(Nc4ccc5c(n4)CCN(C(=O)CO)C5)nc32)CC1  remaining signal (cell-free assay; 1 µM): 47%
CC#CC(=O)N1CCC[C@H]1c1nc(-c2ccc(C(=O)Nc3ccccn3)cc2)c2c(N)nccn12  inhibition (enzyme activity, inhibitor; 1 µM): 7%
